Experimental data: PubChem BioAssay AID588395 (Southern Research Specialized Biocontainment Screening …, 2011)
Calls of active or inactive are those of the source.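 How the source made its calls: active means phage lysis blocked by at least 50% at any tested dose; inconclusive means replicate wells disagree with each other; inactive means the rest.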

test system: E. coli UTI89 K1F phage lysis inhibition, OD600 3 h; experiment: blocking phage-induced lysis of E. coli UTI89 – set 7, capsule biogenesis inhibitor project, dose response (AID 588395); settings: not given
Summary of the method: (§1)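 System: Uropathogenic Escherichia coli UTI89 (K1 capsule) bacterial culture | Medium: LB broth | Reagent: K1F phage | Doses: 0.78–100 µM final, 1% DMSO | Schedule: Compound pre-exposure 1.25 h at 37 °C shaking, read 3 h post-infection | Signal: OD600 absorbance | Read-out basis: Inhibition of phage lysis (%) | Benchmarks: Phage-resistant kpsM mutant culture as lysis-resistant comparison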

IC50 [nM] | Structure (SMILES)
2150 | COc1ccc2nc(NC(=O)c3ccc(Br)s3)sc2c1
1310 | O=C(Nc1ccncc1)c1ccc2ncsc2c1

test system: not listed separately; experiment: as above; settings: E. coli UTI89 K1F phage lysis inhibition, OD600 3 h; at 100 µM (top of the series)
Summary of the method: as §1

Structure (SMILES) | inhibition of phage lysis
O=C(Nc1nc2ccc(OC(F)(F)F)cc2s1)c1ccc(Br)s1 | 1.91% (inactive)
O=C(Nc1ccc(C(F)(F)F)cc1)c1ccc2ncccc2c1 | 2.46% (inactive)
COc1ccc2nc(NS(=O)(=O)c3ccc(Br)s3)sc2c1 | -0.42% (inactive)
O=C(Nc1nc2ccccc2s1)c1ccc(Br)cc1 | 1.7% (inactive)
COc1ccc(NC(=O)c2ccc3ncsc3c2)cc1 | 4.51% (inactive)
O=C(Nc1cccnc1)c1ccc2ncsc2c1 | 0.82% (inactive)
O=C(Nc1nc2ccc(C(F)(F)F)cc2s1)c1ccc(Br)o1 | 1.64% (inactive)
O=C(Nc1nc2ccc(OC(F)(F)F)cc2s1)c1ccc(Br)cc1 | -15.3% (inactive)
O=C(Nc1nc2ccccc2s1)c1ccc(Br)s1 | -6.12% (inactive)
Cc1ccc(C(=O)Nc2nc3ccc(Br)cc3s2)s1 | -11.1% (inactive)
O=C(Nc1nc2ccc(F)cc2s1)c1ccc(Br)o1 | 15.8% (inactive)
O=C(Nc1ccc(Br)cc1)c1ccc2ncccc2c1 | -0.43% (inactive)
COc1ccc2nc(NC(=O)c3ccc(Br)o3)sc2c1 | 41.7% (inactive)
COc1ccc2nc(NC(=O)c3ccc(Br)cc3)[nH]c2c1 | -2.55% (inactive)
COC(=O)c1ccc(NC(=O)c2ccc3ncccc3c2)cc1 | 39.1% (inactive)
COc1ccc(NC(=O)c2ccc3ncccc3c2)cc1 | -4.29% (inactive)
COc1ccc2nc(NC(=O)c3ccc(Br)o3)[nH]c2c1 | 0.41% (inactive)
O=S(=O)(Nc1nc2ccccc2s1)c1ccc(Br)s1 | -2.08% (inactive)
Cc1ccc(C(=O)Nc2nc3ccc(Cl)cc3s2)s1 | -2.05% (inactive)
O=C(Nc1nc2ccc(C(F)(F)F)cc2s1)c1ccc(Br)s1 | 2.86% (inactive)

Structure (SMILES) | inhibition of phage lysis
COc1ccc2nc(NC(=O)c3ccc(C)s3)sc2c1 | -3.86% (inactive)
O=C(Nc1nc2ccc(C(F)(F)F)cc2s1)c1ccc(Br)cc1 | 2.13% (inactive)
O=C(Nc1nc2ccc(Br)cc2s1)c1ccc(Br)o1 | 9.79% (inactive)
O=C(Nc1nc2ccc(Br)cc2s1)c1ccc(Br)s1 | 18% (inactive)
O=C(Nc1nc2ccc(Cl)cc2s1)c1ccc(Br)cc1 | 12.9% (inactive)
O=C(Nc1nc2ccccc2s1)c1ccc(Br)o1 | 0% (inactive)
O=C(Nc1nc2ccc(F)cc2s1)c1ccc(Br)cc1 | -15.7% (inactive)
O=C(Nc1nc2ccc(Cl)cc2s1)c1ccc(Br)s1 | 6.12% (inactive)
O=C(Nc1nc2ccc(OC(F)(F)F)cc2s1)c1ccc(Br)o1 | -11.1% (inactive)
Cc1ccc(NC(=O)c2ccc3ncccc3c2)cc1 | 0% (inactive)
O=S(=O)(Nc1nc2ccc(Br)cc2s1)c1ccc(Br)s1 | 6.67% (inactive)
O=C(Nc1nc2ccc(Br)cc2s1)c1ccc(Br)cc1 | 2.55% (inactive)
COc1ccc2nc(NC(=O)c3cc(Br)c(Br)s3)[nH]c2c1 | -1.23% (inactive)
O=C(Nc1nc2ccc(F)cc2s1)c1ccc(Br)s1 | 6.49% (inactive)
O=C(Nc1nc2ccc(Cl)cc2s1)c1ccc(Br)o1 | -4.26% (inactive)
COc1ccc2nc(NC(=O)c3ccc(Br)s3)[nH]c2c1 | 0.85% (inactive)
Cc1ccc(C(=O)Nc2nc3ccccc3s2)s1 | -9.44% (inactive)
COC(=O)c1ccc(NC(=O)c2ccc3ncsc3c2)cc1 | 9.02% (inactive)
COc1ccc2nc(NC(=O)c3ccc(Br)cc3)sc2c1 | 4.68% (inactive)
